# Compounds with a hit are over-represented: about 2.5% of the library has one in this group of screens.
# SIRT5 inh: sirtuin-5 (human) deacylase inhibition; Q9NXA8; Purified SirT5, succinyl-peptide AMC, trypsin-coupled fluorescence; inhibition, % at 15 µM; 330,000 tested, 1.1% active; in the data active = inhibition above about 15%
# E-selectin induc: E-selectin induction on HUVECs; P16581; activation, % at 7.58 µM; 260,000 tested, 0.37% active; HUVEC E-selectin immunofluorescence imaging; normalized: neutral wells 0, TNF-alpha wells 100; AID 686992;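 active = mean E-selectin-positive cell signal at least 10% of the positive control, reached in at least 60% of replicates, without over 20% cell loss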
# Target sequence (P16581 whole entry, looked up): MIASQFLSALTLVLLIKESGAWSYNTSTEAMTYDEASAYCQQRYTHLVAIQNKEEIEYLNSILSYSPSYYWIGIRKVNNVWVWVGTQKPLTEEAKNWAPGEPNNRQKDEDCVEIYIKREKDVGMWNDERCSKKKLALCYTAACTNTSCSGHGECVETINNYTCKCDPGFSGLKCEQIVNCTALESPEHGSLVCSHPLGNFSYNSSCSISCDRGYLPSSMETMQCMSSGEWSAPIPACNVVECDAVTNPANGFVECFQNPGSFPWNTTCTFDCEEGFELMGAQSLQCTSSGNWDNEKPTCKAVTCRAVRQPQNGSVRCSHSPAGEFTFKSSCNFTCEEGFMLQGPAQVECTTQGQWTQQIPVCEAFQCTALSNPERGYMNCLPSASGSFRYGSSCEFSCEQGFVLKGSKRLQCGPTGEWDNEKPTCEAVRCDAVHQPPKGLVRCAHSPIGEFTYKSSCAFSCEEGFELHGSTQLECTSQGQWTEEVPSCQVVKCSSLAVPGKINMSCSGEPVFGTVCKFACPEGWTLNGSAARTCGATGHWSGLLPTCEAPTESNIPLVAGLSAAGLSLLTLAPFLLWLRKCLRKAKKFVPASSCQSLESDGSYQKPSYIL
#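 Test system: HUVEC | Signal: Immunofluorescence imaging | Read-out: Percent E-selectin-positive cells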
# S100A4 inh HTS: inhibitors of human S100A4 binding to myosin IIA peptide; 360,000 tested, 0.14% active; inhibition, % at 10.7 µM; S100A4/TAMRA-MyoIIA peptide fluorescence polarization; AID 652163;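 active = mean inhibition of at least 70% across replicates, with every replicate also reaching that level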
#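 assay system = human S100A4 monomer with TAMRA-labelled myosin IIA peptide | also added = labelled myosin peptide probe, 5 nM | incubation = 5 min between mix addition and reading | control set = DMSO and TFP controls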
# FGF22 binding: FGF22 (human) thermal shift binding; recombinant FGF22 thermal shift, SYPRO orange fluorescence; percent of sucrose octasulfate shift, DMSO zero; 340,000 tested, 1.5% active; activity (Tm shift, normalised), % at 9.99 µM; Q9HCT0;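 active = mean Tm shift, scaled 0 neutral to 100 positive control, at about 1.3% or above, every replicate too, limit read from the data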
# miR122 inh: inhibitors of miR-122 in Huh7 cells; 340,000 tested, 0.3% active; activation (reporter increase), % at 12.5 µM; Huh7 miR-122 Renilla luciferase sensor, 48 h; neutral wells = 0, positive control = 100;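 active = mean replicate activation score at least 90 and every replicate individually at or above 90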;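 note: higher luciferase means less miR-122 activity so hits act as miR-122 inhibitors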
# Numbers without * were called inactive; · = no result shown; [ ] = dose if it differs, or a comment.
SMILES,SIRT5 inh,E-selectin induc,S100A4 inh HTS,FGF22 binding,miR122 inh
CCc1ccc(C2C3=C(CC(C)(C)CC3=O)OC3=C2C(=O)CC(C)(C)C3)cc1,0,5,4,1,0
C[C@H]1CN([C@@H](C)CO)C(=O)Cc2cc(NC(=O)Nc3ccccc3)ccc2O[C@H]1CN(C)C(=O)Nc1ccc2c(c1)OCO2,6,0,-4,0,10[16.7 µM]
COc1ccc(S(=O)(=O)Nc2ccc3c(c2)CC(=O)N([C@H](C)CO)C[C@H](C)[C@H](CN(C)Cc2ccc(C(=O)Nc4ccccc4N)cc2)O3)cc1,8,0,-3,0,212*[16.7 µM]
CC(C)NC(=O)Nc1ccc2c(c1)CC(=O)N([C@H](C)CO)C[C@H](C)[C@@H](CN(C)Cc1ccc(Oc3ccccc3)cc1)O2,13,37*,18,0,5[16.7 µM]
N#CC1(C#N)COC23CCCCC2C1(C#N)C(=N)O3 (centres undefined),·,·,·,·,-7
CCNC(=O)C[C@@H]1CC[C@H](NS(=O)(=O)c2ccc(F)cc2)[C@H](CO)O1,-2,6,-33,0,·
O=C(Nc1cc(=O)[nH]c2ncnn12)c1ccco1,12,·,-3,0,3
C[C@H](CO)N1C[C@H](C)[C@H](CN(C)C(=O)C2CCC2)Oc2cc(-c3ccccc3)ccc2S1(=O)=O,·,0,·,·,17[16.7 µM]
COc1ccc(NC(=O)NCCN2CCN(c3cc(OC)ccc3OC)CC2)cc1,28*,·,1,0,-3
CCCn1c(CN2CCN(C(=O)OCC)CC2)nc2cc(NC(C)=O)ccc21,17*,0,5,0,0
O=C(COc1ccccc1)Nc1ccc(CSc2ccccc2)cc1,1,·,4,·,-4
Nc1nonc1C(=O)N1CCCC1,-3,·,0,0,247*
O=C(CC1CC1)N1[C@H](CO)[C@@H](c2ccccc2)C12CN(Cc1cc(F)ccc1F)C2,-7,0,48,-1,·
CCCCCC1(C(=O)OCC)CC(CSC(=N)N)OC1=O (centres undefined),-8,·,-5,44*,·
COCc1[nH]nc2c1C(c1ccc(F)cc1)N(c1ccc(OC)cc1)C2=O (centres undefined),·,0,8,43*,·
CNC(=O)COC(=O)CCC(=O)c1cccs1,-1,0,-2,0,·
COc1ccc(/C=N/NC(=O)C(=O)NCc2cccnc2)cc1,4,·,5,44*,-3
CCC(=O)N1[C@@H]2Cn3c(ccc(-c4cccnc4)c3=O)[C@H]1[C@@H](C(=O)N1CCc3ccccc3C1)[C@@H]2CO,-37,-1,5,0,1[16.7 µM]
CC(C)(C)c1ccc(C(=O)Nc2ccc3c(c2)C(=O)NC3=O)cc1,-9,137*,-2,0,4
Cc1ccc(Sc2ncccc2NC(=O)c2ccccc2Cl)cc1,0,·,0,0,5
N#Cc1cccnc1Nc1ccc(Cl)cc1,0,0,2,43*,12
COc1ccc2c3c(n(C)c2c1)[C@H](CO)N(C(=O)CC1CC1)CC31CCN(C(=O)C2CCCC2)CC1,-1,0,4,0,·
CS(=O)(=O)N(CC(=O)N1CCCC1)c1cccc(F)c1,101*,·,1,0,-5
CN(C)C(/C=C/Nc1cccc(Br)c1)=C(C#N)C#N,-4,-2,-7,·,1
C[C@@H]1CN([C@@H](C)CO)C(=O)Cc2cc(NC(=O)Nc3ccc(F)cc3)ccc2O[C@@H]1CN(C)Cc1ccc(C(=O)O)cc1,0,80*,11,·,2[16.7 µM]
SMILES,SIRT5 inh,E-selectin induc,S100A4 inh HTS,FGF22 binding,miR122 inh
CCc1noc(C)c1C(=O)NNC(=O)COc1ccc(C)cc1,15*,0,-29,0,·
COc1ccc(NC(=O)Nc2ccc3c(c2)C(=O)N([C@@H](C)CO)C[C@H](C)[C@H](CN(C)C)O3)cc1,-2,-8,-7,0,0[16.7 µM]
CSCc1ccc(C(=O)OCc2nc3ccccc3s2)o1,·,0,-7,43*,23
C/C=C/c1ccc([C@H]2[C@@H](CO)N(CCC(F)(F)F)C23CN(C(=O)CC)C3)cc1,2,0,-2,0,·
COc1cccc(-c2ccc([C@H]3[C@H](CO)N(C(=O)C4CC4)C34CN(C(C)=O)C4)cc2)c1,-3,0,-12,0,·
O=C(Nc1nc2c(s1)CCc1ccccc1-2)c1ccco1,·,·,·,·,98*
COc1ccccc1N(Cc1cc(=O)[nH]c2ccccc12)C(=O)c1cccc([N+](=O)[O-])c1,-3,0,-8,43*,4
COC(=O)C(CC#Cc1ccc2c(c1)[C@]1(C(=O)N2)[C@H](c2ccccc2OCCO)N2[C@H](c3ccccc3)[C@H](c3ccccc3)OC(=O)[C@H]2[C@@H]1C(=O)NC[C@H](O)c1ccccc1)C(=O)OC,-1,·,0,0,·
O=C(Nc1ccc(C(F)(F)F)cc1)N[C@@H]1CC[C@H](CCn2cc(C3(O)CCCC3)nn2)O[C@@H]1CO,18*,2,20,1,·
CCc1cnc(N2[C@H](C#N)[C@@H](c3ccccc3C3=CCCCC3)[C@@H]2CO)s1,·,0,0,0,·
COc1ccc(S(=O)(=O)N(C)C[C@H]2Oc3ncc(/C=C/c4ccccc4)cc3C(=O)N([C@H](C)CO)C[C@@H]2C)cc1,20*,·,1,0,-9[16.7 µM]
Cc1c(N(C)C(=O)COc2ccc3ccccc3c2)c(=O)n(-c2ccccc2)n1C,1,42*,2,0,-1
N#Cc1cccc(-c2ccc(C3[C@@H]4CN(C(=O)C5CC5)C[C@H]3N4)cc2)c1 (some centres undefined),-2,1,3,·,·
C=C(C)C(=O)N1CC2(CC(c3cccc(NC(=O)CC)c3)=NO2)C[C@H]1C(N)=O (some centres undefined),·,·,·,·,-1
O=C(Nc1cc(F)cc(F)c1)c1ccc(NCCCN2CCCCCC2)c([N+](=O)[O-])c1,0,0,10,43*,·
c1cncc(CNc2ncnc3ccc(-c4cccnc4)cc23)c1,2,1,4,45*,0
COc1ccc(/C=C/CN2CCN(CC(C)C)C(CCO)C2)cc1 (centres undefined),3,0,-10,44*,·
